The text below walks through data of ChEMBL document CHEMBL1130314, “Examination of the role of the acidic hydrogen in imparting selectivity of 7-(aminosulfonyl)-1,2,3,4-tetrahydroisoquinoline (SK&F 29661) toward inhibition of phenylethanolamine N-methyltransferase vs the alpha 2-adrenoceptor” (J Med Chem, 1997).

The nature of data set [1]: Dissociation constant was determined. It is filed as physicochemical.
Data set [2] concerns the target T1, Adrenergic receptor alpha-2 (Rattus norvegicus, UniProt P22086+P19328+P22909).
T1 sequence (P22086 whole entry): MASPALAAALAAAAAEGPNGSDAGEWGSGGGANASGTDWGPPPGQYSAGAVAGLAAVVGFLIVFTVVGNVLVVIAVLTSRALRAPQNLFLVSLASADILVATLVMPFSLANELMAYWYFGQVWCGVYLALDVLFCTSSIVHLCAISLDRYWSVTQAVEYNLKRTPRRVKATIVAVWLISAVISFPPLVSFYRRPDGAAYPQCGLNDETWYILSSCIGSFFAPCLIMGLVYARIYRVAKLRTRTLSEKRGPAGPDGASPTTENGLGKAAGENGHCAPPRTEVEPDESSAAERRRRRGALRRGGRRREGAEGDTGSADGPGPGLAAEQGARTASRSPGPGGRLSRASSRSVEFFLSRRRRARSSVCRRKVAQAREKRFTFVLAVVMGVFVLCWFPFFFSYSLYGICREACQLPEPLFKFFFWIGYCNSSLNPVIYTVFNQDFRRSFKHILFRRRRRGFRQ
T1 sequence (P19328 whole entry): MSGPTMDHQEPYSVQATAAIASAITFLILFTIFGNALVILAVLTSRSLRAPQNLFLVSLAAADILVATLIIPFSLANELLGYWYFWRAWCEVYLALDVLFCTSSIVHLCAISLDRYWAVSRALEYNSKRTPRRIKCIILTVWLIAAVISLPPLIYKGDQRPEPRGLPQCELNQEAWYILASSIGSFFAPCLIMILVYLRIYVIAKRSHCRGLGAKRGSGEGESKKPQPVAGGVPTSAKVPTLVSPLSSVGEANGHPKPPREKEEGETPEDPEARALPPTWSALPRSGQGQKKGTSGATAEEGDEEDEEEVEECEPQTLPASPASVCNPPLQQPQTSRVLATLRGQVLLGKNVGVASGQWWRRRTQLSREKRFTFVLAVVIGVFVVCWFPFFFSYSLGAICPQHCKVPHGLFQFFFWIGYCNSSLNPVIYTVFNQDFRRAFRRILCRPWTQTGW
T1 sequence (P22909 whole entry): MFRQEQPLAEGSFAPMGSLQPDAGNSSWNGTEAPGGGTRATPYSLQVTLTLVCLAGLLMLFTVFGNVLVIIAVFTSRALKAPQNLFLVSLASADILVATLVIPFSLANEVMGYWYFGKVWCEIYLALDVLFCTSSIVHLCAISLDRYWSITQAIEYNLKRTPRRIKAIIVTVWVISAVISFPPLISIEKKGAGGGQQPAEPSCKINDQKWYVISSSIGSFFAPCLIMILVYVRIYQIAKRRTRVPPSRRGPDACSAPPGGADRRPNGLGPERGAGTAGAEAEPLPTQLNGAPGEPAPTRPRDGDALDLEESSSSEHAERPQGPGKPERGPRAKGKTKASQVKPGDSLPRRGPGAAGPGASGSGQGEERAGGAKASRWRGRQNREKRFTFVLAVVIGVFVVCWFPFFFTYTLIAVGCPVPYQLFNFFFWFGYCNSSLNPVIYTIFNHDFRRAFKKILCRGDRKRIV
In words: Inhibition of [3H]clonidine binding to Alpha-2 adrenergic receptor. It is filed as protein assay. In outline:
(§1)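 Cortex from male Sprague-Dawley rats, homogenized and washed three times by centrifugation (50000g) in 50 mM Tris·HCl pH 7.7. Incubated with 4.0 nM (final) [3H]clonidine for 30 min at 25 °C. Bound ligand collected by rapid filtration and counted. Nonspecific binding defined with 2 µM phentolamine. Quadruplicates at 5 inhibitor concentrations over a 16-fold range.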

Data set [3] has as its target T2, Phenylethanolamine N-methyltransferase (Bos taurus, UniProt P10938).
T2 sequence (P10938 whole entry): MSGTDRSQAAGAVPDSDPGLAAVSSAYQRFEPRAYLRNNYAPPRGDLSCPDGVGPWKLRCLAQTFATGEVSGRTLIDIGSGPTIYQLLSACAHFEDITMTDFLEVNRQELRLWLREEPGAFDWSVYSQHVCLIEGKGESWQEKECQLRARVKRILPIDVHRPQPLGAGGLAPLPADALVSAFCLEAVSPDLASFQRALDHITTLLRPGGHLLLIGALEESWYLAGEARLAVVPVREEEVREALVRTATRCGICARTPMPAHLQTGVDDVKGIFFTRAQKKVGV
In words: Inhibition of Phenylethanolamine N-methyl-transferase (PNMT). A digest of the protocol:
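Bovine adrenal PNMT, purified through isoelectric precipitation. Radiochemical assay in phosphate buffer pH 8.0 with unlabeled AdoMet plus [methyl-3H]AdoMet, with phenylethanolamine as the variable substrate. Incubated 30 min at 37 °C, then quenched with borate pH 10.0. Product extracted into toluene–isoamyl alcohol (7:3) and scintillation counted. Duplicates at three inhibitor concentrations over a 5-fold range. Ki from hyperbolic fit; mode checked by 1/V vs 1/S plots.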

Data set [4] is described as follows: Selectivity was expressed as the ratio is Ki of alpha 2-Adrenoceptor to tht of PNMT.
The target in data set [5] is T1, Adrenergic receptor alpha-2. In words: Ability to inhibit binding of [3H]clonidine at the Alpha-2 adrenergic receptor. It is filed as protein assay. A digest of the protocol:
as §1

A short description of data set [6]: Selectivity was expressed as the ratio is Ki of alpha 2-Adrenoceptor to that of PNMT.

In data set [1], `CS(=O)(=O)Nc1ccc2c(c1)CNCC2` registered a pKa of 9. Besides, the Ki in data set [2] stood at 11 µM; in data set [3] it was 48 µM. Moreover, in data set [4], the Selectivity ratio is 0.23.
`CS(=O)(=O)NCc1ccc2c(c1)CNCC2`: the pKa in data set [1] turned out to be 11.9. Further, the inhibitory constant (Ki) in data set [2] worked out at 18 µM; in data set [3], 330 µM. The Selectivity ratio in data set [4] stood at 0.055.
In the same order, the values of `CNS(=O)(=O)c1ccc2c(c1)CNCC2` are 11.4, 130 µM, 4.6 µM and 28.
The like results for `NCc1cccc2cc(O)ccc12` were, in that order, 10, 2.1 µM, 8.4 µM and 0.25.
Turning to `Clc1ccc2c(c1Cl)CNCC2`, the figures for the Ki in data set [5] and in data set [3] were […] and 0.2 µM, respectively.
For `COc1ccc2c(CN)cccc2c1`, the Ki in data set [2] is 4.6 µM; in data set [3], 15 µM. In data set [4], the Selectivity ratio was found to be 0.31.
`NS(=O)(=O)c1ccc2c(c1)CNCC2` showed a pKa in data set [1] of […]. In data set [2], this compound registered a Ki of […].
The compound `Oc1ccc2c(c1)CNCC2` had a pKa in data set [1] of 10. Besides, the Ki in data set [2] turned out to be 2.2 µM. The Selectivity ratio in data set [6] came to 0.85.
As for `CS(=O)(=O)N(c1ccc2c(c1)CNCC2)S(C)(=O)=O`, the figures for the Ki in data set [2] and in data set [3] were 190 µM and 4500 µM, respectively. Further, the Selectivity ratio in data set [4] was 0.042.
`O=S(=O)(Nc1ccc(Cl)cc1)c1ccc2c(c1)CNCC2`: in data set [1], the pKa was found to be 7.8. The inhibition constant Ki in data set [2] was 6.3 µM; in data set [3], 2.6 µM. For the same compound, the Selectivity ratio in data set [4] was determined as 2.4.
Consider `NCc1cccc2ccccc12`, for which the figures for the Ki in data set [2] and in data set [3] were 1.6 µM and 4.7 µM, respectively. Moreover, in data set [4], the Selectivity ratio came to 0.34.
In the case of `Oc1ccc2c3c(ccc2c1)CCNC3`, the pKa in data set [1] stood at 10. Besides, the Ki in data set [2] amounted to 0.078 µM; in data set [3], 0.98 µM. In data set [4], the Selectivity ratio was determined as 0.08.
As for `COc1ccc2c3c(ccc2c1)CCNC3`, the Ki in data set [2] was determined as 0.84 µM; in data set [3], 1.4 µM. For the same compound, in data set [4], the Selectivity ratio was 0.6.
